Here are results for 34 molecules from ChEMBL document CHEMBL1629490, “Synthesis and anti-inflammatory evaluation of novel mono-carbonyl analogues of curcumin in LPS-stimulated RAW 264.7 macrophages” (Eur J Med Chem, 2010).

Active and inactive are the calls of the source. No cut-off for these calls is given here.

Series [1] concerns RAW264.7. The series can be described thus: Antiinflammatory activity in mouse RAW264.7 cells assessed as inhibition of LPS-induced TNF alpha production at 10 uM after 2 hrs by ELISA. The settings on record: for inhibition at 10 µM: RAW264.7, 2 h. Type of series: functional. Summed up: (§1)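 RAW 264.7 cells were grown in DMEM with 10% heat-inactivated FBS and penicillin/streptomycin at 37 °C with 5% CO2, plated at 4.0 × 10^5/plate overnight, and pretreated for 2 h with compound at 10 µM (DMSO stock; vehicle control). LPS (0.5 µg/ml) was added for 22 h. TNF-α and IL-6 in the medium were measured by ELISA, normalized to cell protein, and expressed as % of LPS control. Values are mean ± SE of 3–5 independent experiments.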
Background: In an ELISA, binding on a coated surface is turned into a signal by an enzyme label.

Series [2] concerns RAW264.7. The series can be described thus: Antiinflammatory activity in mouse RAW264.7 cells assessed as inhibition of LPS-induced IL-6 production at 10 uM after 2 hrs by ELISA. The settings on record: for inhibition at 10 µM: RAW264.7, 2 h. Type of series: functional. In short, it runs like this:
as §1

Series [3] deals with RAW264.7. The series can be described thus: Antiinflammatory activity in mouse RAW264.7 cells assessed as inhibition of LPS-induced TNF alpha production after 2 hrs by ELISA. Type of series: functional, cell-based. The settings on record: RAW264.7, 2 h.
Series [4] has as its system RAW264.7. The series is described as follows: Antiinflammatory activity in mouse RAW264.7 cells assessed as inhibition of LPS-induced IL-6 production after 2 hrs by ELISA. The settings on record: RAW264.7, 2 h. Type of series: functional, cell-based.
Series [5] concerns RAW264.7. The series can be described thus: Antiinflammatory activity in mouse RAW264.7 cells assessed as inhibition of LPS-induced TNF alpha production at 1 to 20 uM after 2 hrs by ELISA. Type of series: functional, cell-based. In short, it runs like this: (§2)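 Murine RAW 264.7 cells were plated at 4.0 × 10^6/plate overnight (37 °C, 5% CO2) and pretreated for 2 h with compound at 1, 2.5, 5.0, 10 and 20 µM. LPS at 0.5 µg/ml followed for 22 h. Media TNF-α and IL-6 were measured by ELISA, normalized to total cell-lysate protein, and given as % of LPS control. Values are mean ± SE of 3–5 independent experiments.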

In series [6] the test system is RAW264.7. The series is described as follows: Antiinflammatory activity in mouse RAW264.7 cells assessed as inhibition of LPS-induced IL-6 production at 1 to 20 uM after 2 hrs by ELISA. Type of series: functional, cell-based. Summed up: as §2
The test system of series [7] is RAW264.7. The series can be described thus: Cytotoxicity against mouse RAW264.7 cells. Type of series: cell-based.

For `O=C1/C(=C/c2ccc(N3CCCCC3)cc2)CCC/C1=C\c1ccc(N2CCCCC2)cc1`, the inhibition entry in the series with RAW264.7 [1] and with RAW264.7 [2] was “Active” each time.

Take `Cc1cc(N(CCCl)CCCl)ccc1/C=C/C(=O)/C=C/c1ccc(N(CCCl)CCCl)cc1C`: the inhibition (as a rule, the change of the read-out against control, counted positive when it falls) at 10 µM amounted to 20% in the series with RAW264.7 [1] and 30% with RAW264.7 [2].

Consider `COc1cccc(/C=C/C(=O)/C=C/c2cccc(OC)c2O)c1O`, for which the inhibition result with RAW264.7 [1] and in the series with RAW264.7 [2] was “Active” throughout.

For `COc1cc(OC)c(OC)cc1/C=C1\CC/C(=C\c2cc(OC)c(OC)cc2OC)C1=O`, the inhibition result with RAW264.7 [1] and in the series with RAW264.7 [2] was “Active” throughout.

As for `O=C1/C(=C/c2ccc(C(F)(F)F)cc2C(F)(F)F)CCC/C1=C\c1ccc(C(F)(F)F)cc1C(F)(F)F`, the inhibition at 10 µM in the series with RAW264.7 [1] is 20%. Also, the inhibition entry in the series on RAW264.7 [2] was “Active”.

Take `COc1cc(OC)c(OC)cc1/C=C1\CCC/C(=C\c2cc(OC)c(OC)cc2OC)C1=O`: the inhibition entry in the series with RAW264.7 [1] and with RAW264.7 [2] was “Active” in each case.

For the molecule `COc1ccc(F)c(/C=C2\CC/C(=C\c3cc(OC)ccc3F)C2=O)c1`, the inhibition result in the series on RAW264.7 [1] was “Active”. For the same molecule, in the series with RAW264.7 [2], the inhibition at 10 µM was determined as 30%.

For the molecule `O=C1/C(=C/c2ccc(C(F)(F)F)cc2F)CCC/C1=C\c1ccc(C(F)(F)F)cc1F`, the inhibition entry in the series with RAW264.7 [1] and in the series on RAW264.7 [2] was “Active” in each case.

For `COc1ccc(/C=C/C(=O)/C=C/c2ccc(OC)cc2F)c(F)c1`, the inhibition at 10 µM in the series on RAW264.7 [1] is 20%; in the series on RAW264.7 [2], 51.1%.

`O=C1/C(=C/c2c(F)cccc2C(F)(F)F)CC/C1=C\c1c(F)cccc1C(F)(F)F`: in the series on RAW264.7 [1], the inhibition at 10 µM is above 20%. Moreover, the inhibition entry in the series with RAW264.7 [2] is “Active”.

On to `Cc1cc(N(CCCl)CCCl)ccc1/C=C1\CC/C(=C\c2ccc(N(CCCl)CCCl)cc2C)C1=O`, for which the inhibition entry with RAW264.7 [1] is “Active”. Moreover, the inhibition at 10 µM with RAW264.7 [2] stood at 30%.

Take `O=C1/C(=C/c2ccc(N3CCOCC3)cc2)CC/C1=C\c1ccc(N2CCOCC2)cc1`: the inhibition entry with RAW264.7 [1] and with RAW264.7 [2] was “Active” each time.

With `O=C1/C(=C/c2c(F)cccc2C(F)(F)F)CCC/C1=C\c1c(F)cccc1C(F)(F)F`, the inhibition entry with RAW264.7 [1] and with RAW264.7 [2] was “Active” throughout.

Consider `CCOc1ccc(Br)cc1/C=C/C(=O)/C=C/c1cc(Br)ccc1OCC`, for which the IC50 (commonly the point on the concentration scale where inhibition reaches its midpoint) in the series on RAW264.7 [3] was found to be 6.28 µM; in the series on RAW264.7 [4] it was 3640 nM. Also, the inhibition result with RAW264.7 [1] and in the series with RAW264.7 [2] was “Active” in each case. The inhibition entry in the series with RAW264.7 [5] and with RAW264.7 [6] was “Dose-dependent effect” in each case. Moreover, the Activity result in the series with RAW264.7 [7] was “Non-toxic”.

As for `O=C1/C(=C/c2cccc(C(F)(F)F)c2F)CC/C1=C\c1cccc(C(F)(F)F)c1F`, the inhibition result with RAW264.7 [1] and in the series with RAW264.7 [2] was “Active” each time.

For the molecule `COc1cc(/C=C/C(=O)CC(=O)/C=C/c2ccc(O)c(OC)c2)ccc1O` [CURCUMIN], the inhibition at 10 µM in the series on RAW264.7 [1] was found to be 35.6%; in the series with RAW264.7 [2] it was 75.7%.

For the molecule `O=C1/C(=C/c2ccc(C(F)(F)F)cc2F)CC/C1=C\c1ccc(C(F)(F)F)cc1F`, the inhibition result in the series on RAW264.7 [1] and in the series on RAW264.7 [2] was “Active” each time.

For `O=C1/C(=C/c2ccc(N3CCCCC3)cc2)CC/C1=C\c1ccc(N2CCCCC2)cc1`, in the series on RAW264.7 [1], the inhibition at 10 µM amounted to 20%. Further, in the series with RAW264.7 [2], the inhibition entry was “Active”.

Consider `COc1cc(OC)c(OC)cc1/C=C/C(=O)/C=C/c1cc(OC)c(OC)cc1OC`, for which the inhibition at 10 µM with RAW264.7 [1] is above 20%. For the same molecule, the inhibition entry in the series on RAW264.7 [2] was “Active”.

Regarding `CCN(CC)c1ccc(/C=C2\CCC/C(=C\c3ccc(N(CC)CC)cc3)C2=O)cc1`, the inhibition entry in the series with RAW264.7 [1] and in the series with RAW264.7 [2] was “Active” throughout.

Take `COc1cccc(/C=C2\CC/C(=C\c3cccc(OC)c3O)C2=O)c1O`: the inhibition result in the series on RAW264.7 [1] and with RAW264.7 [2] was “Active” each time.

Take `O=C1/C(=C/c2cccc(C(F)(F)F)c2F)CCC/C1=C\c1cccc(C(F)(F)F)c1F`: the inhibition at 10 µM in the series with RAW264.7 [1] is above 20%. The inhibition entry in the series on RAW264.7 [2] was “Active”.

Consider `COc1ccc(F)c(/C=C2\CCC/C(=C\c3cc(OC)ccc3F)C2=O)c1`, for which the inhibition at 10 µM with RAW264.7 [1] came out at 20%. Besides, the inhibition result with RAW264.7 [2] was “Active”.

In the case of `CCN(CC)c1ccc(/C=C2\CC/C(=C\c3ccc(N(CC)CC)cc3)C2=O)cc1`, the IC50 turned out to be 16.4 µM in the series with RAW264.7 [3] and 1070 nM in the series with RAW264.7 [4]. The inhibition at 10 µM in the series with RAW264.7 [1] was 67.5%; in the series with RAW264.7 [2], 92.7%. Besides, the inhibition result in the series on RAW264.7 [5] and with RAW264.7 [6] was “Dose-dependent effect” in each case. Also, the Activity entry in the series with RAW264.7 [7] was “Non-toxic”.

For `CCOc1ccc(Br)cc1/C=C1\CC/C(=C\c2cc(Br)ccc2OCC)C1=O`, the inhibition result with RAW264.7 [1] and in the series on RAW264.7 [2] was “Active” throughout.

Consider `CCOc1ccc(Br)cc1/C=C1\CCC/C(=C\c2cc(Br)ccc2OCC)C1=O`, for which the inhibition result with RAW264.7 [1] and in the series on RAW264.7 [2] was “Active” each time.

With `O=C(/C=C/c1ccc(N2CCOCC2)cc1)/C=C/c1ccc(N2CCOCC2)cc1`, the values for the inhibition at 10 µM in the series with RAW264.7 [1] and in the series with RAW264.7 [2] were above 20% and 50%, respectively.

For `COc1ccc(/C=C2\CC/C(=C\c3ccc(OC)cc3F)C2=O)c(F)c1`, the inhibition at 10 µM in the series on RAW264.7 [1] amounted to 20%. For the same molecule, the inhibition result in the series with RAW264.7 [2] was “Active”.

As for `O=C(/C=C/c1c(F)cccc1C(F)(F)F)/C=C/c1c(F)cccc1C(F)(F)F`, the inhibition entry in the series with RAW264.7 [1] was “Active”. Further, the inhibition at 10 µM in the series on RAW264.7 [2] is 30%.

Consider `CCOC(OCC)c1cccc(/C=C2\CC/C(=C\c3cccc(C(OCC)OCC)c3)C2=O)c1`, for which the inhibition entry with RAW264.7 [1] and with RAW264.7 [2] was “Active” each time.

As to `Cc1cc(N(CCCl)CCCl)ccc1/C=C1\CCC/C(=C\c2ccc(N(CCCl)CCCl)cc2C)C1=O`, the inhibition result with RAW264.7 [1] and with RAW264.7 [2] was “Active” in each case.

On to `CCN(CC)c1ccc(/C=C/C(=O)/C=C/c2ccc(N(CC)CC)cc2)cc1`, for which the inhibition entry with RAW264.7 [1] is “Active”. Besides, the inhibition at 10 µM in the series with RAW264.7 [2] amounted to 50%.

Turning to `O=C1/C(=C/c2ccc(N3CCOCC3)cc2)CCC/C1=C\c1ccc(N2CCOCC2)cc1`, the inhibition result in the series on RAW264.7 [1] and with RAW264.7 [2] was “Active” throughout.

Take `O=C(/C=C/c1ccc(N2CCCCC2)cc1)/C=C/c1ccc(N2CCCCC2)cc1`: in the series on RAW264.7 [1], the inhibition entry was “Active”. Besides, the inhibition at 10 µM in the series with RAW264.7 [2] came to 50%.
